Test results published in ChEMBL document CHEMBL1149618, “Selection, synthesis, and structure-activity relationship of tetrahydropyrido[4,3-d]pyrimidine-2,4-diones as human GnRH receptor antagonists” (Bioorg Med Chem, 2007).
Activity calls are given as the source filed them. No cut-off for these calls is given here.

Target: T1, Gonadotropin-releasing hormone receptor (Homo sapiens) (UniProt P30968)
T1 sequence (whole entry): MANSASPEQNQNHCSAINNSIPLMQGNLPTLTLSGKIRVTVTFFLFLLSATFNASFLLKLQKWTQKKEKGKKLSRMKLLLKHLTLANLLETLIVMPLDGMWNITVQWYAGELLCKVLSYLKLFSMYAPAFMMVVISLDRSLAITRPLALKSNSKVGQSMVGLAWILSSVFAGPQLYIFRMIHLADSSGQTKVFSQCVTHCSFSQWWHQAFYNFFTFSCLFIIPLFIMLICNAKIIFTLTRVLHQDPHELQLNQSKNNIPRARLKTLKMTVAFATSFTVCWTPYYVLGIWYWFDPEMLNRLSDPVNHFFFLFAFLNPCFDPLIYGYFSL
Experiment: (§1) Displacement of [125I]His5,D-Tyr6]GnRH from human cloned GnRH receptor transfected in COS7 cells
Type: cell-based
Conditions: COS-7
Outline: (§2)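 Competition binding against the radiolabelled GnRH agonist at the cloned human GnRH receptor, following a previously published method. Only compounds above 85% UV purity at 220 and 254 nm by LC–MS were assayed. Each compound was tested at least twice.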

Row | Activity | Structure (SMILES)
1 | inactive | COc1ccccc1CN1CCc2c(c(=O)n(CCN(C)CCc3ccccn3)c(=O)n2Cc2c(F)cccc2F)C1

Target: T2, Gonadotropin-releasing hormone receptor (Homo sapiens, UniProt P30968)
T2 sequence (P30968 whole entry): T1 sequence (whole entry)
Experiment: as §1
Type: cell-based, COS-7
Conditions: not given
Outline: as §2

Row | Ki [nM] | Structure (SMILES)
2 | > 10000 | CN(CCc1ccccn1)CCn1c(=O)c2c(n(Cc3c(F)cccc3F)c1=O)CCN(Cc1ccc(-n3ccnc3)cc1)C2
3 | 1800 | Cc1ccc(CN2CCc3c(c(=O)n(CCN(C)CC(C)C)c(=O)n3Cc3c(F)cccc3F)C2)c(C)c1
4 | 300 | CN(CCc1ccccn1)CCn1c(=O)c2c(n(Cc3c(F)cccc3F)c1=O)CCN(Cc1ccc(C(C)(C)C)cc1)C2
5 | 30 | CN(CCc1ccccn1)CCn1c(=O)c2c(n(Cc3c(F)cccc3F)c1=O)CCN(Cc1ccc(C(F)(F)F)cc1)C2
6 | 20 | CCc1ccc(CN2CCc3c(c(=O)n(CCN(C)CCc4ccccn4)c(=O)n3Cc3c(F)cccc3F)C2)cc1
7 | 2580 | Cc1ccc(CN2CCc3c(c(=O)n(CC4CCCN(C5CCCC5)C4)c(=O)n3Cc3c(F)cccc3F)C2)c(C)c1 (centres undefined)
8 | > 10000 | Cc1ccc(CN2CCc3c(c(=O)n(CC4CCCCN4)c(=O)n3Cc3c(F)cccc3F)C2)c(C)c1 (centres undefined)
9 | 5 | Cc1ccc(CN2CCc3c(c(=O)n(CCN(C)CCc4ccccn4)c(=O)n3Cc3c(F)cccc3F)C2)c(C)c1
10 | 70 | CN(C)[C@@H](Cn1c(=O)c2c(n(Cc3c(F)cccc3F)c1=O)CCN(Cc1ccc(Cl)cc1)C2)c1ccccc1
11 | 20 | O=c1c2c(n(Cc3c(F)cccc3F)c(=O)n1C[C@H]1CCCN1Cc1ccccn1)CCN(Cc1ccc(Cl)cc1)C2
12 | 15 | Cc1c(CN2CCc3c(c(=O)n(CCN(C)CCc4ccccn4)c(=O)n3Cc3c(F)cccc3F)C2)sc2ccccc12
13 | 30 | O=c1c2c(n(Cc3c(F)cccc3F)c(=O)n1C[C@H]1CCCCN1CCc1ccccn1)CCN(Cc1ccc(Cl)cc1)C2
14 | > 10000 | COc1cccc(-n2c(=O)c3c(n(Cc4c(F)cccc4F)c2=O)CN(Cc2ccc(C)cc2)CC3)c1
15 | 945 | Cc1ccc(CN2CCc3c(c(=O)n(CC4CCCCN4Cc4ccccc4)c(=O)n3Cc3c(F)cccc3F)C2)c(C)c1 (centres undefined)
16 | 1710 | Cc1ccc(CN2CCc3c(c(=O)n(CC4CCCCN4C)c(=O)n3Cc3c(F)cccc3F)C2)c(C)c1 (centres undefined)
17 | > 10000 | CN(CCc1ccccn1)CCn1c(=O)c2c(n(Cc3c(F)cccc3F)c1=O)CCNC2

Row | Ki [nM] | Structure (SMILES)
18 | > 10000 | Cc1c(CN2CCc3[nH]c(=O)n(CCN(C)CCc4ccccn4)c(=O)c3C2)sc2ccccc12
19 | 2450 | Cc1ccc(CN2CCc3c(c(=O)n(CC4CCCNC4)c(=O)n3Cc3c(F)cccc3F)C2)c(C)c1 (centres undefined)
20 | 10 | CSc1ccc(CN2CCc3c(c(=O)n(CCN(C)CCc4ccccn4)c(=O)n3Cc3c(F)cccc3F)C2)cc1
21 | 80 | Cc1c(CN2CCc3c(c(=O)n(CCN(C)CCc4ccccn4)c(=O)n3Cc3ccccc3F)C2)sc2ccccc12
22 | 2410 | O=c1c2c(n(Cc3c(F)cccc3F)c(=O)n1C[C@@H]1CCCCN1CCc1ccccn1)CCN(Cc1ccc(Cl)cc1)C2
23 | 490 | Cc1ccc(CN2CCc3c(c(=O)n(CC4CCCN(Cc5ccccn5)C4)c(=O)n3Cc3c(F)cccc3F)C2)c(C)c1 (centres undefined)
24 | 25 | Cc1ccc(CN2CCc3c(c(=O)n(CC4CCCCN4Cc4ccccn4)c(=O)n3Cc3c(F)cccc3F)C2)c(C)c1 (centres undefined)
25 | 180 | Cc1ccc(CN2CCc3c(c(=O)n(CCN(C)Cc4ccccn4)c(=O)n3Cc3c(F)cccc3F)C2)c(C)c1
26 | 850 | CN(CCc1ccccn1)CCn1c(=O)c2c(n(Cc3c(F)cccc3F)c1=O)CCN(Cc1cccc(Cl)c1)C2
27 | 990 | CN(CCc1ccccn1)CCn1c(=O)c2c(n(Cc3c(F)cccc3F)c1=O)CCN(Cc1ccccc1)C2
28 | > 10000 | Cc1ccc(CN2CCc3c(c(=O)n(CC4CCCN(C)C4)c(=O)n3Cc3c(F)cccc3F)C2)c(C)c1 (centres undefined)
29 | 2200 | COc1cccc(-n2c(=O)c3c(n(Cc4c(F)cccc4F)c2=O)CN(CCc2c[nH]c4ccccc24)CC3)c1
30 | 1400 | CCc1ccc(CN2CCc3c(c(=O)n(CCN(C)C)c(=O)n3Cc3c(F)cccc3F)C2)cc1
31 | 10 | O=c1c2c(n(Cc3c(F)cccc3F)c(=O)n1C[C@H]1CCCN1CCc1ccccn1)CCN(Cc1ccc(Cl)cc1)C2
32 | 17 | CN(CCc1ccccn1)CCn1c(=O)c2c(n(Cc3c(F)cccc3F)c1=O)CCN(Cc1ccc(Cl)cc1)C2

The remaining lines, values behind:

Row | Structure (SMILES) | Ki [nM]
33 | O=c1c2c(n(Cc3c(F)cccc3F)c(=O)n1C[C@H]1CCCN1)CCN(Cc1ccc(Cl)cc1)C2 | > 10000
34 | CCSc1ccc(CN2CCc3c(c(=O)n(CCN(C)CCc4ccccn4)c(=O)n3Cc3c(F)cccc3F)C2)cc1 | 15
35 | CN(CCc1ccccn1)CCn1c(=O)c2c(n(Cc3c(F)cccc3F)c1=O)CCN(Cc1nc3ccccc3n1C)C2 | > 10000
36 | COc1cccc(-n2c(=O)c3c(n(Cc4c(F)cccc4F)c2=O)CNCC3)c1 | 970
37 | CN[C@@H](Cn1c(=O)c2c(n(Cc3c(F)cccc3F)c1=O)CCN(Cc1ccc(Cl)cc1)C2)c1ccccc1 | 45
38 | Cc1ccc(CN2CCc3c(c(=O)n(CC4CCCN(Cc5ccccc5)C4)c(=O)n3Cc3c(F)cccc3F)C2)c(C)c1 (centres undefined) | 160
39 | COc1cccc(-n2c(=O)c3c(n(Cc4c(F)cccc4F)c2=O)CN(Cc2ccncc2)CC3)c1 | 1580
40 | Cc1c(CN2CCc3c(c(=O)n(CCN(C)CCc4ccccn4)c(=O)n3Cc3c(F)cccc3C(F)(F)F)C2)sc2ccccc12 | 10
41 | Cc1cc(Cl)ccc1CN1CCc2c(c(=O)n(CCN(C)CCc3ccccn3)c(=O)n2Cc2c(F)cccc2F)C1 | 5
42 | Cc1ccc(CN2CCc3c(c(=O)n(CC4CCCN(CC(C)C)C4)c(=O)n3Cc3c(F)cccc3F)C2)c(C)c1 (centres undefined) | > 10000
43 | Cc1ccc(CN2CCc3c(c(=O)n(CC4CCCCN4CC(C)C)c(=O)n3Cc3c(F)cccc3F)C2)c(C)c1 (centres undefined) | 2590
44 | COc1cccc(-n2c(=O)c3c(n(Cc4c(F)cccc4F)c2=O)CN(Cc2ccccc2)CC3)c1 | 1290
45 | COc1cccc(-n2c(=O)c3c(n(Cc4c(F)cccc4F)c2=O)CN(Cc2ccccc2OC)CC3)c1 | 980
46 | CN(CCc1ccccn1)CCn1c(=O)c2c(n(Cc3c(F)cccc3F)c1=O)CCN(CCc1c[nH]c3ccccc13)C2 | 515
47 | Cc1ccc(CN2CCc3c(c(=O)n(CC4CCCN(CCc5ccccn5)C4)c(=O)n3Cc3c(F)cccc3F)C2)c(C)c1 (centres undefined) | 600
48 | Cc1c(CN2CCc3c(c(=O)n(CCN(C)CCc4ccccn4)c(=O)n3CC3CCCCC3)C2)sc2ccccc12 | 380
49 | O=c1c2c(n(Cc3c(F)cccc3F)c(=O)n1C[C@H]1CCCN1C1CCCC1)CCN(Cc1ccc(Cl)cc1)C2 | 1370
50 | COc1ccc(CN2CCc3c(c(=O)n(CCN(C)CCc4ccccn4)c(=O)n3Cc3c(F)cccc3F)C2)cc1 | 100
51 | Cc1c(CN2CCc3c(c(=O)n(CCN(C)CCc4ccccn4)c(=O)n3Cc3ccccc3)C2)sc2ccccc12 | 305
52 | CN(CCc1ccccn1)CCn1c(=O)c2c(n(Cc3c(F)cccc3F)c1=O)CCN(Cc1ccc(Cl)c(Cl)c1)C2 | 255
53 | Cc1c(CN2CCc3c(c(=O)n(CCN(C)CCc4ccccn4)c(=O)n3C)C2)sc2ccccc12 | > 10000
54 | COc1cccc(-n2c(=O)c3c(n(Cc4c(F)cccc4F)c2=O)CN(Cc2ccc(-n4ccnc4)cc2)CC3)c1 | 540
55 | Cc1ccc(CN2CCc3c(c(=O)n(CCN(C)CCc4ccccn4)c(=O)n3Cc3c(F)cccc3F)C2)cc1 | 35
56 | CN(CCc1ccccn1)CCn1c(=O)c2c(n(Cc3c(F)cccc3F)c1=O)CCN(Cc1ccncc1)C2 | > 10000
57 | Cc1ccccc1CN1CCc2c(c(=O)n(CCN(C)CCc3ccccn3)c(=O)n2Cc2c(F)cccc2F)C1 | 85
58 | Cc1ccc(CN2CCc3c(c(=O)n(CC4CCCCN4C4CCCC4)c(=O)n3Cc3c(F)cccc3F)C2)c(C)c1 (centres undefined) | 520
59 | CN(CCc1ccccn1)CCn1c(=O)c2c(n(Cc3c(F)cccc3F)c1=O)CCN(Cc1ccc(S(C)(=O)=O)cc1)C2 | 805
